For 13 compounds, MIC results are on record in ChEMBL document CHEMBL1287747, “Highly active antimycobacterial derivatives of benzoxazine” (2010).

Common to all, as to type: functional
For test [1], the system named is Mycobacterium kansasii. As to the kind of experiment: Antimycobacterial activity against Mycobacterium kansasii 6509/96 after 14 days by microdilution method. Particulars: 6509/96, 336 h. In short, it runs like this: (§1)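 Clinical isolate that, unlike the standard strain, is not isoniazid-resistant. Tested by dilution micromethod in Šula semisynthetic medium, with compounds added in DMSO at final 1000 down to 0.25 µmol/L in twofold steps. Löwenstein-Jensen plate used as inoculum sterility and growth control. Incubated at 37 °C and read at 14 and 21 days. MIC is the lowest concentration inhibiting growth.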
In general terms: In broth dilution the organism is exposed to a series of concentrations in liquid medium.

Test [2] has as its system Mycobacterium tuberculosis. Nature of the test: Antimycobacterial activity against Mycobacterium tuberculosis CNCTC My 331/88 after 14 days by microdilution method. The following applies: CNCTC My 331/88, 336 h. In short, it runs like this: (§2)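 Strains from the Czech National Collection of Type Cultures, tested by dilution micromethod in Šula semisynthetic medium. Incubated at 37 °C and read at 14 and 21 days. MIC is the lowest concentration inhibiting growth.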

The test system of test [3] is Mycobacterium kansasii. Nature of the test: Antimycobacterial activity against Mycobacterium kansasii CNCTC My 235/80 after 14 days by microdilution method. The following applies: CNCTC My 235/80, 336 h. In short, it runs like this:
as §2

Test [4] deals with Mycobacterium avium. Nature of the test: Antimycobacterial activity against Mycobacterium avium CNCTC My 330/88 after 21 days by microdilution method. Particulars: CNCTC My 330/88, 504 h. The method in brief:
as §2

Test [5] concerns Mycobacterium avium. As to the kind of experiment: Antimycobacterial activity against Mycobacterium avium CNCTC My 330/88 after 14 days by microdilution method. The following applies: CNCTC My 330/88, 336 h. The method in brief: as §2
Test [6] has as its system Mycobacterium kansasii. As to the kind of experiment: Antimycobacterial activity against Mycobacterium kansasii CNCTC My 235/80 after 21 days by microdilution method. The following applies: CNCTC My 235/80, 504 h. The method in brief:
as §2

Test [7] concerns Mycobacterium kansasii. Nature of the test: Antimycobacterial activity against Mycobacterium kansasii 6509/96 after 21 days by microdilution method. The following applies: 6509/96, 504 h. In short, it runs like this:
as §1

Test [8] deals with Mycobacterium tuberculosis. Nature of the test: Antimycobacterial activity against Mycobacterium tuberculosis CNCTC My 331/88 after 21 days by microdilution method. The following applies: CNCTC My 331/88, 504 h. The method in brief:
as §2

In brackets after ≈: the same amount, converted by molar mass.

As to `CCc1ccc(-n2c(=O)oc3cc(Cl)ccc3c2=S)cc1`, the MIC in the test on Mycobacterium kansasii [1] worked out at 8 µM (≈ 2.54 µg/mL); in test [2], 0.5 µM (≈ 0.159 µg/mL); against Mycobacterium kansasii [3] it was 8 µM (≈ 2.54 µg/mL); with Mycobacterium avium [4] it was 8 µM (≈ 2.54 µg/mL); in the test on Mycobacterium avium [5], 8 µM (≈ 2.54 µg/mL); with Mycobacterium kansasii [6], 8 µM (≈ 2.54 µg/mL). Moreover, the results for the minimal inhibitory concentration (MIC) (against Mycobacterium kansasii [7]; in test [8]) were 8 µM (≈ 2.54 µg/mL) and 0.5 µM (≈ 0.159 µg/mL), respectively.
With `CC(C)c1ccc(-n2c(=O)oc3ccc(Cl)cc3c2=S)cc1`, the minimal inhibitory concentration (MIC) against Mycobacterium kansasii [1] was found to be 1 µM (≈ 0.332 µg/mL); in test [2] it was 0.5 µM (≈ 0.166 µg/mL); in the test on Mycobacterium kansasii [3], 8 µM (≈ 2.65 µg/mL); against Mycobacterium avium [4], 125 µM (≈ 41.5 µg/mL); in the test with Mycobacterium avium [5], 32 µM (≈ 10.6 µg/mL); in the test with Mycobacterium kansasii [6] it was 16 µM (≈ 5.31 µg/mL). The minimum inhibitory concentration (MIC) was 2 µM (≈ 0.664 µg/mL) in the test on Mycobacterium kansasii [7] and 1 µM (≈ 0.332 µg/mL) in test [8].
Consider `CC(C)c1ccc(-n2c(=O)oc3cc(Cl)ccc3c2=S)cc1`, for which the MIC was 4 µM (≈ 1.33 µg/mL) with Mycobacterium kansasii [1]; 0.5 µM (≈ 0.166 µg/mL) in test [2]; 8 µM (≈ 2.65 µg/mL) against Mycobacterium kansasii [3]; 8 µM (≈ 2.65 µg/mL) with Mycobacterium avium [4]; 8 µM (≈ 2.65 µg/mL) in the test on Mycobacterium avium [5]; 8 µM (≈ 2.65 µg/mL) in the test with Mycobacterium kansasii [6]. The minimal inhibitory concentration (MIC) worked out at 8 µM (≈ 2.65 µg/mL) against Mycobacterium kansasii [7] and 1 µM (≈ 0.332 µg/mL) in test [8].
Consider `CCC(C)c1ccc(-n2c(=O)oc3ccc(Cl)cc3c2=S)cc1` (centres undefined), for which the minimum inhibitory concentration (MIC) in the test on Mycobacterium kansasii [1] was determined as 4 µM (≈ 1.38 µg/mL); in test [2], 0.5 µM (≈ 0.173 µg/mL); in the test on Mycobacterium kansasii [3], 8 µM (≈ 2.77 µg/mL); against Mycobacterium avium [4] it was 32 µM (≈ 11.1 µg/mL); against Mycobacterium avium [5], 32 µM (≈ 11.1 µg/mL); against Mycobacterium kansasii [6], 8 µM (≈ 2.77 µg/mL). The figures for the MIC (in the test with Mycobacterium kansasii [7]; in test [8]) were 8 µM (≈ 2.77 µg/mL) and 1 µM (≈ 0.346 µg/mL), respectively.
Consider `CCC(C)c1ccc(-n2c(=O)oc3cc(Cl)ccc3c2=S)cc1` (centres undefined), for which the MIC came to 1 µM (≈ 0.346 µg/mL) against Mycobacterium kansasii [1]; 1 µM (≈ 0.346 µg/mL) in test [2]; 4 µM (≈ 1.38 µg/mL) in the test on Mycobacterium kansasii [3]; 8 µM (≈ 2.77 µg/mL) with Mycobacterium avium [4]; 8 µM (≈ 2.77 µg/mL) in the test with Mycobacterium avium [5]; 8 µM (≈ 2.77 µg/mL) in the test on Mycobacterium kansasii [6]. In addition, the MIC (with Mycobacterium kansasii [7]; in test [8]) was 2 µM (≈ 0.692 µg/mL) in each case.
With `CCCCc1ccc(-n2c(=O)oc3ccc(Cl)cc3c2=S)cc1`, the MIC against Mycobacterium kansasii [1] amounted to 4 µM (≈ 1.38 µg/mL); in test [2] it was 1 µM (≈ 0.346 µg/mL); in the test on Mycobacterium kansasii [3], 8 µM (≈ 2.77 µg/mL); in the test with Mycobacterium avium [4], 16 µM (≈ 5.53 µg/mL); against Mycobacterium avium [5], 8 µM (≈ 2.77 µg/mL); in the test with Mycobacterium kansasii [6] it was 16 µM (≈ 5.53 µg/mL). In addition, the values for the MIC (in the test on Mycobacterium kansasii [7]; in test [8]) were 4 µM (≈ 1.38 µg/mL) and 2 µM (≈ 0.692 µg/mL), respectively.
With `CC(C)(C)c1ccc(-n2c(=O)oc3cc(Cl)ccc3c2=S)cc1`, the MIC was 2 µM (≈ 0.692 µg/mL) with Mycobacterium kansasii [1]; 2 µM (≈ 0.692 µg/mL) in test [2]; 4 µM (≈ 1.38 µg/mL) against Mycobacterium kansasii [3]; 8 µM (≈ 2.77 µg/mL) with Mycobacterium avium [4]; 4 µM (≈ 1.38 µg/mL) against Mycobacterium avium [5]; 8 µM (≈ 2.77 µg/mL) in the test with Mycobacterium kansasii [6]. The MIC came to 4 µM (≈ 1.38 µg/mL) in the test with Mycobacterium kansasii [7] and 2 µM (≈ 0.692 µg/mL) in test [8].
As to `CCc1ccc(-n2c(=S)oc3ccc(Br)cc3c2=S)cc1`, the MIC amounted to 4 µM (≈ 1.51 µg/mL) against Mycobacterium kansasii [1]; 1 µM (≈ 0.378 µg/mL) in test [2]; 8 µM (≈ 3.03 µg/mL) against Mycobacterium kansasii [3]; 62.5 µM (≈ 23.6 µg/mL) against Mycobacterium avium [4]; 62.5 µM (≈ 23.6 µg/mL) against Mycobacterium avium [5]; 16 µM (≈ 6.05 µg/mL) against Mycobacterium kansasii [6]. The minimum inhibitory concentration (MIC) stood at 8 µM (≈ 3.03 µg/mL) in the test on Mycobacterium kansasii [7] and 2 µM (≈ 0.757 µg/mL) in test [8].
`CCc1ccc(-n2c(=S)oc3ccc(Cl)cc3c2=S)cc1`: the MIC with Mycobacterium kansasii [1] was determined as 4 µM (≈ 1.34 µg/mL); in test [2], 0.5 µM (≈ 0.167 µg/mL); with Mycobacterium kansasii [3] it was 8 µM (≈ 2.67 µg/mL); in the test with Mycobacterium avium [4] it was 16 µM (≈ 5.34 µg/mL); with Mycobacterium avium [5], 8 µM (≈ 2.67 µg/mL); against Mycobacterium kansasii [6] it was 8 µM (≈ 2.67 µg/mL). Moreover, the minimum inhibitory concentration (MIC) in the test on Mycobacterium kansasii [7] was found to be 6 µM (≈ 2 µg/mL); in test [8] it was 0.5 µM (≈ 0.167 µg/mL).
Regarding `CCc1ccc(-n2c(=S)oc3cc(Cl)ccc3c2=S)cc1`, the minimum inhibitory concentration (MIC) against Mycobacterium kansasii [1] came to 8 µM (≈ 2.67 µg/mL); in test [2], 0.5 µM (≈ 0.167 µg/mL); in the test with Mycobacterium kansasii [3] it was 8 µM (≈ 2.67 µg/mL); with Mycobacterium avium [4], 8 µM (≈ 2.67 µg/mL); with Mycobacterium avium [5], 4 µM (≈ 1.34 µg/mL); against Mycobacterium kansasii [6], 16 µM (≈ 5.34 µg/mL). The figures for the MIC (against Mycobacterium kansasii [7]; in test [8]) were 16 µM (≈ 5.34 µg/mL) and 0.5 µM (≈ 0.167 µg/mL), respectively.
Regarding `CC(C)c1ccc(-n2c(=S)oc3ccc(Br)cc3c2=S)cc1`, the MIC turned out to be 4 µM (≈ 1.57 µg/mL) with Mycobacterium kansasii [1]; 0.5 µM (≈ 0.196 µg/mL) in test [2]; 32 µM (≈ 12.6 µg/mL) with Mycobacterium kansasii [3]; 16 µM (≈ 6.28 µg/mL) in the test with Mycobacterium avium [4]; 8 µM (≈ 3.14 µg/mL) against Mycobacterium avium [5]; 62.5 µM (≈ 24.5 µg/mL) in the test on Mycobacterium kansasii [6]. For the same compound, the minimum inhibitory concentration (MIC) against Mycobacterium kansasii [7] is 8 µM (≈ 3.14 µg/mL); in test [8], 1 µM (≈ 0.392 µg/mL).
Take `CC(C)c1ccc(-n2c(=S)oc3ccc(Cl)cc3c2=S)cc1`: the minimal inhibitory concentration (MIC) amounted to 1 µM (≈ 0.348 µg/mL) in the test on Mycobacterium kansasii [1]; 0.5 µM (≈ 0.174 µg/mL) in test [2]; 8 µM (≈ 2.78 µg/mL) against Mycobacterium kansasii [3]; 125 µM (≈ 43.5 µg/mL) against Mycobacterium avium [4]; 32 µM (≈ 11.1 µg/mL) with Mycobacterium avium [5]; 16 µM (≈ 5.57 µg/mL) against Mycobacterium kansasii [6]. Besides, the minimal inhibitory concentration (MIC) in the test on Mycobacterium kansasii [7] was 2 µM (≈ 0.696 µg/mL); in test [8] it was 1 µM (≈ 0.348 µg/mL).
On to `CC(C)c1ccc(-n2c(=S)oc3cc(Cl)ccc3c2=S)cc1`, for which the MIC in the test with Mycobacterium kansasii [1] is 4 µM (≈ 1.39 µg/mL); in test [2], 0.5 µM (≈ 0.174 µg/mL); in the test with Mycobacterium kansasii [3], 4 µM (≈ 1.39 µg/mL); against Mycobacterium avium [4], 8 µM (≈ 2.78 µg/mL); in the test with Mycobacterium avium [5] it was 8 µM (≈ 2.78 µg/mL); against Mycobacterium kansasii [6] it was 8 µM (≈ 2.78 µg/mL). The MIC was determined as 4 µM (≈ 1.39 µg/mL) in the test on Mycobacterium kansasii [7] and 1 µM (≈ 0.348 µg/mL) in test [8].

Broadly, the MIC is the least concentration at which growth counts as inhibited.
